Test results as given in ChEMBL document CHEMBL1151475, “Thiopurine drugs azathioprine and 6-mercaptopurine inhibit Mycobacterium paratuberculosis growth in vitro” (2008).

Assays:
[1] = test system: Mycobacterium avium subsp. paratuberculosis; experiment: Antituberculosis activity against Mycobacterium paratuberculosis UCF-4 isolated from Crohn's disease patient assessed as minimum drug level required for killing after 56 days by MGIT 960 susceptibility test; type: functional
Summary of the method: (§1)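 10^5 to 10^6 CFU from single-cell suspensions inoculated in duplicate into MGIT ParaTB medium with supplement and egg yolk. Drugs were at final 0.5–64.0 μg/ml, with 128.0 μg/ml added for some strains. Tubes were incubated at 37°C in MGIT 960. Inhibition is the lowest concentration giving a time to detection longer than a drug-free 1:100 inoculum control. Killing is no positive signal through 56 days.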

[2] = test system: Mycobacterium avium subsp. paratuberculosis; experiment: Antituberculosis activity against Mycobacterium paratuberculosis B244 isolated from bovine assessed as minimum drug level required for killing after 56 days by MGIT 960 susceptibility test; type: functional; summary of the method: as §1
[3] = test system: Escherichia coli; experiment: Antituberculosis activity against Escherichia coli ATCC 25922 clinical isolate assessed as minimum drug level required for inhibition by MGIT 960 susceptibility test; type: functional
[4] = test system: Escherichia coli; experiment: Antituberculosis activity against Escherichia coli ATCC 25922 clinical isolate assessed as minimum drug level required for killing after 56 days by MGIT 960 susceptibility test; type: functional
[5] = test system: Mycobacterium avium subsp. paratuberculosis; experiment: Antituberculosis activity against Mycobacterium paratuberculosis B236 isolated from bovine assessed as minimum drug level required for inhibition by MGIT 960 susceptibility test; type: functional; summary of the method: as §1
[6] = test system: Mycobacterium avium subsp. paratuberculosis; experiment: Antituberculosis activity against Mycobacterium paratuberculosis UCF-7 isolated from Crohn's disease patient assessed as minimum drug level required for inhibition by MGIT 960 susceptibility test; type: functional; summary of the method: as §1
[7] = test system: Mycobacterium avium; experiment: Antituberculosis activity against Mycobacterium avium JTC48627 isolated from bison fecal sample assessed as minimum drug level required for inhibition by MGIT 960 susceptibility test; type: functional, Feces; summary of the method: as §1
[8] = test system: Mycobacterium avium subsp. paratuberculosis; experiment: Antituberculosis activity against Mycobacterium paratuberculosis UCF-4 isolated from Crohn's disease patient assessed as minimum drug level required for inhibition by MGIT 960 susceptibility test; type: functional; summary of the method: as §1
[9] = test system: Mycobacterium avium; experiment: Antituberculosis activity against Mycobacterium avium ATCC 25291 isolated from chicken assessed as minimum drug level required for killing within 15 days by MGIT 960 susceptibility test; type: functional
[10] = test system: Mycobacterium avium subsp. paratuberculosis; experiment: Antituberculosis activity against Mycobacterium paratuberculosis JTC303 isolated from bovine assessed as minimum drug level required for killing after 56 days by MGIT 960 susceptibility test; type: functional; summary of the method: as §1
[11] = test system: Mycobacterium avium; experiment: Antituberculosis activity against Mycobacterium avium EPA3 isolated from water assessed as minimum drug level required for killing within 15 days by MGIT 960 susceptibility test; type: functional
[12] = test system: Mycobacterium avium subsp. paratuberculosis; experiment: Antituberculosis activity against Mycobacterium paratuberculosis B213 isolated from bovine assessed as minimum drug level required for inhibition by MGIT 960 susceptibility test; type: functional; summary of the method: as §1
[13] = test system: Mycobacterium avium; experiment: Antituberculosis activity against Mycobacterium avium 104 isolated from AIDS patient assessed as minimum drug level required for killing within 15 days by MGIT 960 susceptibility test; type: functional
[14] = test system: Mycobacterium avium; experiment: Antituberculosis activity against Mycobacterium avium WSLH1544 isolated from water assessed as minimum drug level required for killing within 15 days by MGIT 960 susceptibility test; type: functional
[15] = test system: Mycobacterium avium subsp. paratuberculosis; experiment: Antituberculosis activity against Mycobacterium paratuberculosis UCF-8 isolated from Crohn's disease patient assessed as minimum drug level required for inhibition by MGIT 960 susceptibility test; type: functional; summary of the method: as §1
[16] = test system: Mycolicibacterium smegmatis; experiment: Antituberculosis activity against Mycobacterium smegmatis ATCC 14468 assessed as minimum drug level required for killing after 56 days by MGIT 960 susceptibility test; type: functional; summary of the method: as §1
[17] = test system: Mycobacterium avium; experiment: Antituberculosis activity against Mycobacterium avium ATCC 35712 isolated from chicken assessed as minimum drug level required for inhibition by MGIT 960 susceptibility test; type: functional; summary of the method: as §1
[18] = test system: Enterococcus faecalis; experiment: Antituberculosis activity against Enterococcus faecalis ATCC 29212 isolated from human urine assessed as minimum drug level required for inhibition by MGIT 960 susceptibility test; type: functional
[19] = test system: Mycobacterium avium; experiment: Antituberculosis activity against Mycobacterium avium JTC981 isolated from bongo fecal sample assessed as minimum drug level required for inhibition by MGIT 960 susceptibility test; type: functional, Feces; summary of the method: as §1
[20] = test system: Mycobacterium avium subsp. paratuberculosis; experiment: Antituberculosis activity against Mycobacterium paratuberculosis UCF-5 isolated from Crohn's disease patient assessed as minimum drug level required for killing after 56 days by MGIT 960 susceptibility test; type: functional; summary of the method: as §1
[21] = test system: Mycobacterium avium; experiment: Antituberculosis activity against Mycobacterium avium ATCC 25291 isolated from chicken assessed as minimum drug level required for inhibition by MGIT 960 susceptibility test; type: functional; summary of the method: as §1
[22] = test system: Mycobacterium avium subsp. paratuberculosis; experiment: Antituberculosis activity against Mycobacterium paratuberculosis JTC303 isolated from bovine assessed as minimum drug level required for inhibition by MGIT 960 susceptibility test; type: functional; summary of the method: as §1
[23] = test system: Mycobacterium avium subsp. paratuberculosis; experiment: Antituberculosis activity against Mycobacterium paratuberculosis B238 isolated from bovine assessed as minimum drug level required for inhibition by MGIT 960 susceptibility test; type: functional; summary of the method: as §1
[24] = test system: Mycobacterium avium subsp. paratuberculosis; experiment: Antituberculosis activity against Mycobacterium paratuberculosis ATCC 19698 isolated from bovine assessed as lowest drug level required for killing by MGIT 960 susceptibility test; type: functional
Summary of the method: (§2)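 M. paratuberculosis ATCC 19698 at 10^6 CFU per MGIT ParaTB tube in duplicate, drugs at final 1.0–64.0 μg/ml, 37°C in MGIT 960. Inhibition is the lowest concentration whose time to detection exceeds the 1:100 diluted-inoculum solvent control. No detectable growth means the tube never signals positive through 56 days.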

[25] = test system: Mycolicibacterium phlei; experiment: Antituberculosis activity against Mycobacterium phlei ATCC 11758 assessed as minimum drug level required for killing after 56 days by MGIT 960 susceptibility test; type: functional
Summary of the method: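 Duplicate MGIT ParaTB tubes with egg yolk and supplement received 10^5 to 10^6 CFU and thiopurine (in 0.05 M NaOH/10 mM PBS) at final 0.5 to 64.0 μg/ml, plus 128.0 μg/ml for some strains. Tubes were incubated at 37°C in the MGIT 960. The value is the minimum concentration whose tubes never signalled positive by 56 days.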

[26] = test system: Mycolicibacterium smegmatis; experiment: Antituberculosis activity against Mycobacterium smegmatis ATCC 14468 assessed as minimum drug level required for inhibition by MGIT 960 susceptibility test; type: functional
Summary of the method: (§3)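 MGIT ParaTB tubes were supplemented with egg yolk and inoculated in duplicate with 10^5 to 10^6 CFU from single-cell suspensions. Thiopurines were dissolved in 0.05 M NaOH in 10 mM PBS and tested at final 0.5 to 64.0 μg/ml, with 128.0 μg/ml added for some strains. Tubes ran at 37°C in the MGIT 960. The value is the lowest concentration giving a time-to-detection longer than a drug-free 1:100 inoculum control.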

[27] = test system: Mycolicibacterium phlei; experiment: Antituberculosis activity against Mycobacterium phlei ATCC 11758 assessed as minimum drug level required for inhibition by MGIT 960 susceptibility test; type: functional; summary of the method: as §3
[28] = test system: Enterococcus faecalis; experiment: Antituberculosis activity against Enterococcus faecalis ATCC 29212 isolated from human urine assessed as minimum drug level required for killing after 56 days by MGIT 960 susceptibility test; type: functional
[29] = test system: Mycobacterium avium; experiment: Antituberculosis activity against Mycobacterium avium JTC48627 isolated from bison fecal sample assessed as minimum drug level required for killing within 15 days by MGIT 960 susceptibility test; type: functional, Feces
[30] = test system: Mycobacterium avium subsp. paratuberculosis; experiment: Antituberculosis activity against Mycobacterium paratuberculosis B213 isolated from bovine assessed as minimum drug level required for killing after 56 days by MGIT 960 susceptibility test; type: functional; summary of the method: as §1
[31] = test system: Mycobacterium avium subsp. paratuberculosis; experiment: Antituberculosis activity against Mycobacterium paratuberculosis B244 isolated from bovine assessed as minimum drug level required for inhibition by MGIT 960 susceptibility test; type: functional; summary of the method: as §1
[32] = test system: Mycobacterium avium; experiment: Antituberculosis activity against Mycobacterium avium JTC981 isolated from bongo fecal sample assessed as minimum drug level required for killing within 15 days by MGIT 960 susceptibility test; type: functional, Feces
[33] = test system: Mycobacterium avium subsp. paratuberculosis; experiment: Antituberculosis activity against Mycobacterium paratuberculosis B238 isolated from bovine assessed as minimum drug level required for killing after 56 days by MGIT 960 susceptibility test; type: functional; summary of the method: as §1
[34] = test system: Mycobacterium avium subsp. paratuberculosis; experiment: Antituberculosis activity against Mycobacterium paratuberculosis UCF-7 isolated from Crohn's disease patient assessed as minimum drug level required for killing after 56 days by MGIT 960 susceptibility test; type: functional; summary of the method: as §1
[35] = test system: Mycobacterium avium subsp. paratuberculosis; experiment: Antituberculosis activity against Mycobacterium paratuberculosis UCF-5 isolated from Crohn's disease patient assessed as minimum drug level required for inhibition by MGIT 960 susceptibility test; type: functional; summary of the method: as §1
[36] = test system: Mycobacterium avium; experiment: Antituberculosis activity against Mycobacterium avium 104 isolated from AIDS patient assessed as minimum drug level required for inhibition by MGIT 960 susceptibility test; type: functional; summary of the method: as §1
[37] = test system: Mycobacterium avium subsp. paratuberculosis; experiment: Antituberculosis activity against Mycobacterium paratuberculosis B236 isolated from bovine assessed as minimum drug level required for killing after 56 days by MGIT 960 susceptibility test; type: functional; summary of the method: as §1
[38] = test system: Mycobacterium avium subsp. paratuberculosis; experiment: Antituberculosis activity against Mycobacterium paratuberculosis ATCC 19698 isolated from bovine assessed as minimum drug level resulting in no detectable growth at 10^6 CFU of inoculum after 56 days by MGIT 960 susceptibility test; type: functional; summary of the method: as §2
[39] = test system: Mycobacterium avium subsp. paratuberculosis; experiment: Antituberculosis activity against Mycobacterium paratuberculosis ATCC 19698 isolated from bovine assessed as lowest drug level producing inhibition at 10^6 CFU of inoculum by agar counting method; type: functional
Summary of the method: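 ATCC 19698 at 10^6 CFU was exposed to drug (1.0–64.0 μg/ml) in MGIT ParaTB medium at 37°C. Aliquots taken at 3 and 5 days were centrifuged, resuspended in PBS and declumped with glass beads. Serial dilutions were plated in quadruplicate on 7H10/OADC/mycobactin J and counted after 8 weeks. Inhibition is the lowest concentration giving a 2 log10 (99%) CFU reduction.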

[40] = test system: Mycobacterium avium; experiment: Antituberculosis activity against Mycobacterium avium ATCC 35712 isolated from chicken assessed as minimum drug level required for killing after 56 days by MGIT 960 susceptibility test; type: functional; summary of the method: as §1
[41] = test system: Mycobacterium avium subsp. paratuberculosis; experiment: Antituberculosis activity against Mycobacterium paratuberculosis ATCC 19698 isolated from bovine assessed as lowest drug level producing inhibition at 10^6 CFU of inoculum by MGIT 960 susceptibility test; type: functional; summary of the method: as §2

Cn1cnc([N+](=O)[O-])c1Sc1ncnc2[nH]cnc12 [AZATHIOPRINE]
Activity [1]: >32 µg/mL
Activity [2]: >32 µg/mL
Activity [3]: >128 µg/mL
Activity [4]: >128 µg/mL
Activity [5]: 8 µg/mL
Activity [6]: 1 µg/mL
Activity [7]: 64 µg/mL
Activity [8]: 4 µg/mL
Activity [9]: >64 µg/mL
Activity [10]: >32 µg/mL
Activity [11]: >64 µg/mL
Activity [12]: 8 µg/mL
Activity [13]: >64 µg/mL
Activity [14]: >64 µg/mL
Activity [15]: 2 µg/mL
Activity [16]: >128 µg/mL
Activity [17]: >64 µg/mL
Activity [18]: >128 µg/mL
Activity [19]: >64 µg/mL
Activity [20]: >32 µg/mL
Activity [21]: >64 µg/mL
Activity [22]: 2 µg/mL
Activity [23]: 16 µg/mL
Activity [24]: 16 µg/mL
Activity [25]: 32 µg/mL
Activity [26]: >128 µg/mL
Activity [27]: 2 µg/mL
Activity [28]: >128 µg/mL
Activity [29]: >64 µg/mL
Activity [30]: >32 µg/mL
Activity [31]: 8 µg/mL
Activity [32]: >64 µg/mL
Activity [33]: >32 µg/mL
Activity [34]: 16 µg/mL
Activity [35]: 2 µg/mL
Activity [36]: >64 µg/mL
Activity [37]: >32 µg/mL

CC[C@H]1OC(=O)[C@H](C)[C@@H](O[C@H]2C[C@@](C)(OC)[C@@H](O)[C@H](C)O2)[C@H](C)[C@@H](O[C@@H]2O[C@H](C)C[C@H](N(C)C)[C@H]2O)[C@](C)(O)C[C@@H](C)CN(C)[C@H](C)[C@@H](O)[C@]1(C)O [AZITHROMYCIN]
Activity [1]: 2 µg/mL
Activity [5]: 0.5 µg/mL
Activity [6]: 0.5 µg/mL
Activity [8]: 1 µg/mL
Activity [10]: 4 µg/mL
Activity [12]: 1 µg/mL
Activity [38]: 16 µg/mL
Activity [17]: 1 µg/mL
Activity [39]: 4 µg/mL
Activity [20]: 2 µg/mL
Activity [22]: 1 µg/mL
Activity [40]: 16 µg/mL
Activity [23]: >0.5 µg/mL
Activity [30]: 2 µg/mL
Activity [33]: 1 µg/mL
Activity [34]: 1 µg/mL
Activity [35]: 0.5 µg/mL
Activity [41]: 4 µg/mL
Activity [37]: 4 µg/mL
